Results taken from article PMC10405366 (Molecular pharmaceutics, 2023).

Key:
[1] = tested on: female athymic nude (nu/nu) mice; assay: Tolerability study: hematology; type: in vivo, mouse
How it was run: (§1)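 Athymic nude mice (n = 5 per group) received test compound or the Tween80:Captex200:saline vehicle IP every 2 days for 14 days. About 2–4 h after the last dose, mice were killed with CO2 and blood was drawn by cardiac puncture. Complete blood counts and serum chemistry were run by a pathology core. Values are given as means ± SD, n = 3–5.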

[2] = tested on: female athymic nude (nu/nu) mice; assay: Tolerability study: serum chemistry; type: in vivo, mouse
How it was run: as §1

[3] = Mouse pharmacokinetics, plasma LC-MS/MS; type: in vivo; details: female C57BL/6 mice
OVCAR3 = assay: Cell viability assay; type: cell-based, human; details: OVCAR3
How it was run: (§2)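 RPMI1640 (OVCAR3, OVCAR4, MDA-MB-435) or DMEM (OVCAR8, MDA-MB-231) was used, with 10% FBS and penicillin/streptomycin. Cells were STR-validated and kept below 20 passages. Cells were plated at 5000 per well overnight, then given test compound at final 0.95–250 nM (nine levels, 0.5% DMSO) for 72 h at 37 °C. Viability was read by CellTiter-Blue absorbance, and IC50 was taken relative to DMSO. Paclitaxel (0.39–100 nM) was the control, with three biological replicates.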

MDA-MB-435 = assay: Cell viability assay; type: cell-based, human; details: MDA-MB-435
How it was run: as §2

OVCAR8 = assay: 2D foci assay; type: cell-based, human; details: OVCAR8, 50 nM for 8 h, two weeks colony formation, relative to vehicle
How it was run: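 Cells were seeded at 200 per 60 mm dish and left to attach overnight. They were then exposed for 8 h to test compound (50 nM), DMSO vehicle or paclitaxel (10 nM). Medium was replaced and cells grew drug-free for about two weeks (15 days). Colonies were fixed in 4% paraformaldehyde, stained with 0.05% crystal violet, imaged and counted. There were three biological replicates, compared with vehicle by Dunnett's test.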

[4] = 0.10 mg/kg IP every 2 days, 14 days
[5] = 0.25 mg/kg IP every 2 days, 14 days
[6] = 1.00 mg/kg IP every 2 days, removed at 8 days
[7] = 0.50 mg/kg IP every 2 days, removed day 13

SMILES: CN1C(=O)[C@]23SS[C@@]1(C)C(=O)N2[C@H]1Nc2ccccc2[C@@]1([C@@]12c4ccccc4N[C@@H]1N1C(=O)[C@@]4(C)SS[C@]1(C(=O)N4C)[C@H]2O)[C@@H]3O [verticillin A]
- MCH [1, 4]: 14.6 ± 0.2 pg
- MCHC [1, 4]: 32.7 ± 0.7 g/dL
- MCV [1, 4]: 44.6 ± 0.2 fL
- MPV [1, 4]: 7.9 ± 0.1 fL
- PCT [1, 4]: 0.701 ± 0.065%
- PDW [1, 4]: 47.4 ± 1.9%
- RBC [1, 4]: 9.89 ± 0.33 M/μL
- RDW [1, 4]: 13.8 ± 0.5%
- Reticulocyte # [1, 4]: 0 ± 0 K/μL
- WBC # [1, 4]: 6.01 ± 1.29 K/μL
- basophil # [1, 4]: 0.02 ± 0.01 K/μL
- eosinophil # [1, 4]: 0.02 ± 0.02 K/μL
- hematocrit [1, 4]: 44.1 ± 1.4%
- hemoglobin [1, 4]: 14.4 ± 0.3 g/dL
- lymphocyte # [1, 4]: 3.94 ± 1.16 K/μL
- monocyte # [1, 4]: 0.37 ± 0.09 K/μL
- neutrophil # [1, 4]: 1.65 ± 0.15 K/μL
- nucleated RBCs # [1, 4]: 0 ± 0 K/μL
- platelet # [1, 4]: 892 ± 74 K/μL
- reticulocyte [1, 4]: 0 ± 0%
- MCH [1, 5]: 15.2 ± 0.4 pg
- MCHC [1, 5]: 32.6 ± 1.2 g/dL
- MCV [1, 5]: 46.8 ± 1.0 fL
- MPV [1, 5]: 7.6 ± 1.1 fL
- PCT [1, 5]: 0.735 ± 0.147%
- PDW [1, 5]: 48.7 ± 0.8%
- RBC [1, 5]: 9.28 ± 0.81 M/μL
- RDW [1, 5]: 14.2 ± 0.4%
- Reticulocyte # [1, 5]: 8.6 ± 8.3 K/μL
- WBC # [1, 5]: 4.22 ± 1.68 K/μL
- basophil # [1, 5]: 0.01 ± 0.01 K/μL
- eosinophil # [1, 5]: 0.02 ± 0.01 K/μL
- hematocrit [1, 5]: 43.5 ± 4.0%
- hemoglobin [1, 5]: 14.2 ± 1.3 g/dL
- lymphocyte # [1, 5]: 1.72 ± 0.76 K/μL
- monocyte # [1, 5]: 0.18 ± 0.06 K/μL
- neutrophil # [1, 5]: 2.30 ± 0.98 K/μL
- nucleated RBCs # [1, 5]: 0 ± 0 K/μL
- platelet # [1, 5]: 964 ± 203 K/μL
- reticulocyte [1, 5]: 0.10 ± 0.09%
- MCH [1, 6]: 15.4 ± 0.3 pg
- MCHC [1, 6]: 33.7 ± 0.7 g/dL
- MCV [1, 6]: 45.5 ± 0.6 fL
- MPV [1, 6]: 7.7 ± 0.2 fL
- PCT [1, 6]: 0.815 ± 0.096%
- PDW [1, 6]: 47.3 ± 1.7%
- RBC [1, 6]: 9.79 ± 0.75 M/μL
- RDW [1, 6]: 16.2 ± 0.9%
- Reticulocyte # [1, 6]: 0 ± 0 K/μL
- WBC # [1, 6]: 5.97 ± 1.67 K/μL
- basophil # [1, 6]: 0.01 ± 0.01 K/μL
- eosinophil # [1, 6]: 0.03 ± 0.01 K/μL
- hematocrit [1, 6]: 44.6 ± 3.4%
- hemoglobin [1, 6]: 15.0 ± 1.0 g/dL
- lymphocyte # [1, 6]: 1.63 ± 1.19 K/μL
- monocyte # [1, 6]: 0.21 ± 0.29 K/μL
- neutrophil # [1, 6]: 4.09 ± 1.30 K/μL
- nucleated RBCs # [1, 6]: 0 ± 0 K/μL
- platelet # [1, 6]: 1057 ± 146 K/μL
- reticulocyte [1, 6]: 0 ± 0%
- ALP [2, 4]: 163 ± 27 U/L
- ALT [2, 4]: 38 ± 6 U/L
- AST [2, 4]: 98 ± 16 U/L
- BUN [2, 4]: 18 ± 3 mg/dL
- GGT [2, 4]: 5 ± 0 U/L
- albumin [2, 4]: 3.5 ± 0.3 g/dL
- amylase [2, 4]: 1153 ± 176 U/L
- calcium [2, 4]: 11.8 ± 0.4 mg/dL
- cholesterol [2, 4]: 144 ± 16 mg/dL
- creatine kinase [2, 4]: 241 ± 85 U/L
- creatinine [2, 4]: 0.56 ± 0.03 mg/dL
- globulin [2, 4]: 2.2 ± 0.4 g/dL
- glucose [2, 4]: 191 ± 42 mg/dL
- lipase [2, 4]: 43 ± 15 U/L
- phosphorous [2, 4]: 12.8 ± 1.1 mg/dL
- total bilirubin [2, 4]: 0.4 ± 0.1 mg/dL
- total protein [2, 4]: 5.6 ± 0.4 g/dL
- triglyceride [2, 4]: 202 ± 42 mg/dL
- ALP [2, 5]: 141 ± 14 U/L
- ALT [2, 5]: 46 ± 13 U/L
- AST [2, 5]: 112 ± 19 U/L
- BUN [2, 5]: 17 ± 4 mg/dL
- GGT [2, 5]: 3 ± 1 U/L
- albumin [2, 5]: 3.3 ± 0.2 g/dL
- amylase [2, 5]: 1189 ± 89 U/L
- calcium [2, 5]: 11.6 ± 0.5 mg/dL
- cholesterol [2, 5]: 141 ± 10 mg/dL
- creatine kinase [2, 5]: 237 ± 60 U/L
- creatinine [2, 5]: 0.21 ± 0.7 mg/dL
- globulin [2, 5]: 2.1 ± 0.3 g/dL
- glucose [2, 5]: 187 ± 33 mg/dL
- lipase [2, 5]: 71 ± 4 U/L
- phosphorous [2, 5]: 14.0 ± 1.0 mg/dL
- total bilirubin [2, 5]: 0.3 ± 0.0 mg/dL
- total protein [2, 5]: 5.5 ± 0.4 g/dL
- triglyceride [2, 5]: 236 ± 52 mg/dL
- ALP [2, 7]: 92 ± 19 U/L
- ALT [2, 7]: 55 ± 23 U/L
- AST [2, 7]: 201 ± 51 U/L
- BUN [2, 7]: 26 ± 3 mg/dL
- GGT [2, 7]: 7 ± 2 U/L
- albumin [2, 7]: 3.2 ± 0.2 g/dL
- amylase [2, 7]: 1397 ± 318 U/L
- calcium [2, 7]: 11.7 ± 0.4 mg/dL
- cholesterol [2, 7]: 124 ± 22 mg/dL
- creatine kinase [2, 7]: 302 ± 65 U/L
- creatinine [2, 7]: 0.36 ± 0.03 mg/dL
- globulin [2, 7]: 2.1 ± 0.2 g/dL
- glucose [2, 7]: 176 ± 19 mg/dL
- phosphorous [2, 7]: 16.4 ± 2.3 mg/dL
- total bilirubin [2, 7]: 0.4 ± 0.2 mg/dL
- total protein [2, 7]: 5.3 ± 0.3 g/dL
- triglyceride [2, 7]: 187 ± 139 mg/dL
- ALP [2, 6]: 70 ± 61 U/L
- ALT [2, 6]: 44 ± 8 U/L
- AST [2, 6]: 225 ± 68 U/L
- BUN [2, 6]: 25 ± 4 mg/dL
- GGT [2, 6]: 7 ± 3 U/L
- albumin [2, 6]: 2.1 ± 0.9 g/dL
- amylase [2, 6]: 1213 ± 149 U/L
- calcium [2, 6]: 11.4 ± 0.4 mg/dL
- cholesterol [2, 6]: 90 ± 26 mg/dL
- creatine kinase [2, 6]: 498 ± 184 U/L
- creatinine [2, 6]: 0.30 ± 0.12 mg/dL
- globulin [2, 6]: 2.9 ± 1.0 g/dL
- glucose [2, 6]: 116 ± 17 mg/dL
- lipase [2, 6]: 52 ± 22 U/L
- phosphorous [2, 6]: 10.6 ± 6.8 mg/dL
- total bilirubin [2, 6]: 0.3 ± 0.0 mg/dL
- total protein [2, 6]: 5.0 ± 0.4 g/dL
- triglyceride [2, 6]: 114 ± 20 mg/dL
- plasma concentration ([3]; IP 0.25 mg/kg, most results just above the lower limit): 1 to 1000 nM
- plasma concentration ([3]; IV 0.25 mg/kg, most results just above the lower limit): 1 to 1000 nM
- plasma concentration ([3]; oral gavage 2.5 mg/kg, linear range 1–1000 nM): BLOQ
- cytotoxic activity (OVCAR3): pronounced cytotoxic activities
- cytotoxic activity (MDA-MB-435): pronounced cytotoxic activities
- foci formation (OVCAR8): completely abrogated foci formation
